Experimental data: PMC5920785 (Bioorganic & medicinal chemistry, 2017)

Columns and labels:
[1] = system: MYCN2 neuroblastoma cells; assay: Cell viability assay; format: cell-based, human; conditions: MTS; for effect on viability of MYCN2 cells: highest concentration tested (1 μM), 24 h exposure
Method in brief: (§1)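 Cells plated overnight in RPMI with 10% heat-inactivated FBS, penicillin (100 U/ml) and streptomycin (100 μg/ml), at 37 °C in humidified 5% CO2. […] MTS read-out by absorbance at 490 nm. Two experiments, each in triplicate wells (n=6); viability averaged relative to untreated cells.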

[2] = system: SK-N-SH neuroblastoma cells; assay: Cell viability assay; format: cell-based, human; conditions: MTS; for effect on viability of SK-N-SH cells: highest concentration tested (1 μM), 24 h exposure
Method in brief: as §1

[3] = target: 20S constitutive proteasome CT-L (β5) (Homo sapiens, UniProt P20618+P28074); assay: In vitro proteasome activity assay, constitutive proteasome CT-L activity; format: biochemical
[4] = target: 20S constitutive proteasome T-L (β2) (Homo sapiens, UniProt P49720+Q99436); assay: In vitro proteasome activity assay, constitutive proteasome T-L activity; format: biochemical
[5] = target: immunoproteasome T-L (β2) (Homo sapiens, UniProt P40306+P49720); assay: In vitro proteasome activity assay, immunoproteasome T-L activity; format: biochemical
[6] = target: immunoproteasome CT-L (β5) (Homo sapiens, UniProt P20618+P28062); assay: In vitro proteasome activity assay, immunoproteasome CT-L activity; format: biochemical; conditions: for effect on CT-L activity of the immunoproteasome: at ≤10 μM; for change of CT-L activity of the immunoproteasome on inhibition of T-L activity: Fig. S1
[7] = target: 20S constitutive proteasome C-L (β1) (Homo sapiens, UniProt P28072+Q99436); assay: In vitro proteasome activity assay, constitutive proteasome C-L activity; format: biochemical
[8] = target: immunoproteasome C-L (β1) (Homo sapiens, UniProt P28065); assay: In vitro proteasome activity assay, immunoproteasome C-L activity; format: biochemical; conditions: for effect on C-L activity of the immunoproteasome: at ≤10 μM
[9] = system: SK-N-Be(2)c neuroblastoma cells; assay: Cell viability assay; format: cell-based, human; conditions: highest concentration tested (1 μM), 24 h exposure, MTS
Method in brief: as §1

SMILES | cytotoxic effect in MYCN2 cells ([1]; at 0.1–1 μM, 24 h) | cytotoxic effect in SK-N-SH cells ([2]; at 0.1–1 μM, 24 h) | Ki [3] | Ki [4] | Ki [5] | Ki [6] | effect on CT-L activity of the immunoproteasome [6] | Ki [7] | Ki [8] | effect on C-L activity of the immunoproteasome [8] | effect on viability of SK-N-Be(2)c cells [9] | effect on viability of MYCN2 cells [1] | effect on viability of SK-N-SH cells [2] | change of CT-L activity of the immunoproteasome on inhibition of T-L activity [6]
CC(C)C[C@H](NC(=O)[C@H](Cc1ccccc1)NC(=O)c1cnccn1)B(O)O [BTZ, bortezomib, reference compound] | strong cytotoxic effects | strong cytotoxic effects | – | – | – | – | – | – | – | – | – | – | – | –
CCCCCCCCCCCCNC(=O)N[C@H](C(=O)N[C@H]1CSCCNC(=O)/C=C/[C@H](C)NC1=O)C(C)C [Compound 1, (S)-2-(3-Dodecylureido)-3-methyl-N-((8S,11R,E)-8-methyl-5,10-dioxo-1-thia-4,9-diazacyclododec-6-en-11-yl)butanamide] | – | – | 280 nM | 1760 nM | 1390 nM | > 10000 nM | no effect | > 10000 nM | > 10000 nM | no effect | – | – | – | –
CC(C)Cc1ccc([C@H](C)C(=O)N[C@H](C(=O)N[C@H]2CSCCNC(=O)/C=C/[C@H](C)NC2=O)C(C)C)cc1 [Compound 5, (S)-2-((S)-2-(4-Isobutylphenyl)propanamido)-3-methyl-N-((8S,11R,E)-8-methyl-5,10-dioxo-1-thia-4,9-diazacyclododec-6-en-11-yl)butanamide] | – | – | 910 nM | 1070 nM | 740 nM | > 10000 nM | no effect | > 10000 nM | > 10000 nM | no effect | minimal effects | minimal effects | minimal effects | stimulate the CT-L activity
CC(C)[C@H](NC(=O)c1cnccn1)C(=O)N[C@H]1CSCCNC(=O)/C=C/[C@H](C)NC1=O [Compound 6, N-((S)-3-Methyl-1-(((8S,11R,E)-8-methyl-5,10-dioxo-1-thia-4,9-diazacyclododec-6-en-11-yl)amino)-1-oxobutan-2-yl)pyrazine-2-carboxamide] | – | – | 1220 nM | 920 nM | 750 nM | > 10000 nM | no effect | > 10000 nM | > 10000 nM | no effect | minimal effects | minimal effects | minimal effects | stimulate the CT-L activity
